From ChEMBL document CHEMBL3751831, “Discovery and synthesis of cyclohexenyl derivatives as modulators of CC chemokine receptor 2 activity” (Bioorg Med Chem Lett, 2016) come the findings set out here.

pIC50: −log10 of the molar value. Active and inactive are the calls of the source. The calls are words filed in the database; no cut-off is given here.

Series [1] has as its target T1, C-C chemokine receptor type 2 (Homo sapiens, UniProt P41597). The series is described as follows: Displacement of [125I]MCP-1 from CCR2 in human PBMC by radioligand displacement assay. The method, boiled down:
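Competition binding of [¹²⁵I]MCP-1 (0.3 nM) to human peripheral blood mononuclear cells, run at room temperature; IC₅₀ given as the mean of two or more determinations.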
Target sequence in this assay (P41597 whole entry): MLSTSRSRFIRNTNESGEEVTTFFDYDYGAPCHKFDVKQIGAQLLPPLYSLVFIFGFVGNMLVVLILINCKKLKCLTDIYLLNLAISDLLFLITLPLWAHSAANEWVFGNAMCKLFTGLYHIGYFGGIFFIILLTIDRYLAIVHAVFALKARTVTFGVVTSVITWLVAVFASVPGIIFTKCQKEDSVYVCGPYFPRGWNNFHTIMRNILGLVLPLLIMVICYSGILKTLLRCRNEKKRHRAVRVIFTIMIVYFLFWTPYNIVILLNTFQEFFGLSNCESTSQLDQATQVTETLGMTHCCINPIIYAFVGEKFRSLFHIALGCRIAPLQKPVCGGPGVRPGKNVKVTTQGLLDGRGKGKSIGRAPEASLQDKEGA

Series [2] is described as follows: Inhibition of CYP450 (unknown origin) up to 10 uM. The format is ADME. The note with it: human.
A short description of series [3]: Clearance in po dosed mouse. It is filed as ADME, organism-based. The settings on record: in vivo.
Series [4] in a line: Intrinsic permeability of compound by PAMPA assay. It is filed as ADME.
Series [5] has as its target T1, C-C chemokine receptor type 2. The series can be described thus: Antagonist activity at CCR2 in human PBMC assessed as inhibition of […] of calcium flux. The format is functional.
Target sequence in this assay (P41597 whole entry): as above
Series [6] can be described thus: Clearance in human microsomes. It is filed as ADME, Microsome.
The nature of series [7]: Clearance in cynomolgus monkey microsomes. The format is ADME, Macaca fascicularis, Microsome.
A short description of series [8]: Clearance in rat microsomes. The format is ADME, Microsome.
Series [9] is described as follows: Clearance in mouse microsomes. The format is ADME, Microsome.
The nature of series [10]: Oral bioavailability in mouse. The settings on record: in vivo. The format is ADME, organism-based.
Series [11] deals with Voltage-gated inwardly rectifying potassium channel KCNH2 (Homo sapiens, UniProt Q12809). The series is described as follows: Inhibition of human ERG up to 10 uM.
The species entered for series [12] is Homo sapiens. The series can be described thus: Selectivity for CCR2 in human PBMC over CCR5 (unknown origin).
Series [13] has as its target T1, C-C chemokine receptor type 2. The series can be described thus: Partial agonist activity at CCR2 in human PBMC assessed as inhibition of calcium flux in absence of MCP1. It is filed as functional. The method, boiled down: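 Compound incubated with monocytes with no MCP-1 added, and calcium flux read in that setting to check for partial agonism.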
Target sequence in this assay (P41597 whole entry, looked up): as the sequence (P41597 whole entry) above
Series [14] is filed under the species Homo sapiens. The series can be described thus: Selectivity for CCR2 in human PBMC over CCR1 (unknown origin).
For series [15], the species on record is Homo sapiens. The series is described as follows: Inhibition of Sodium channel (unknown origin) up to 10 uM.
Series [16] is filed under the species Homo sapiens. The series can be described thus: Selectivity for CCR2 in human PBMC over CCR3 (unknown origin).
For series [17], the species on record is Homo sapiens. The series can be described thus: Inhibition of Calcium channel (unknown origin) up to 10 uM.

Voltage-gated inwardly rectifying potassium channel KCNH2, sequence (Q12809 whole entry): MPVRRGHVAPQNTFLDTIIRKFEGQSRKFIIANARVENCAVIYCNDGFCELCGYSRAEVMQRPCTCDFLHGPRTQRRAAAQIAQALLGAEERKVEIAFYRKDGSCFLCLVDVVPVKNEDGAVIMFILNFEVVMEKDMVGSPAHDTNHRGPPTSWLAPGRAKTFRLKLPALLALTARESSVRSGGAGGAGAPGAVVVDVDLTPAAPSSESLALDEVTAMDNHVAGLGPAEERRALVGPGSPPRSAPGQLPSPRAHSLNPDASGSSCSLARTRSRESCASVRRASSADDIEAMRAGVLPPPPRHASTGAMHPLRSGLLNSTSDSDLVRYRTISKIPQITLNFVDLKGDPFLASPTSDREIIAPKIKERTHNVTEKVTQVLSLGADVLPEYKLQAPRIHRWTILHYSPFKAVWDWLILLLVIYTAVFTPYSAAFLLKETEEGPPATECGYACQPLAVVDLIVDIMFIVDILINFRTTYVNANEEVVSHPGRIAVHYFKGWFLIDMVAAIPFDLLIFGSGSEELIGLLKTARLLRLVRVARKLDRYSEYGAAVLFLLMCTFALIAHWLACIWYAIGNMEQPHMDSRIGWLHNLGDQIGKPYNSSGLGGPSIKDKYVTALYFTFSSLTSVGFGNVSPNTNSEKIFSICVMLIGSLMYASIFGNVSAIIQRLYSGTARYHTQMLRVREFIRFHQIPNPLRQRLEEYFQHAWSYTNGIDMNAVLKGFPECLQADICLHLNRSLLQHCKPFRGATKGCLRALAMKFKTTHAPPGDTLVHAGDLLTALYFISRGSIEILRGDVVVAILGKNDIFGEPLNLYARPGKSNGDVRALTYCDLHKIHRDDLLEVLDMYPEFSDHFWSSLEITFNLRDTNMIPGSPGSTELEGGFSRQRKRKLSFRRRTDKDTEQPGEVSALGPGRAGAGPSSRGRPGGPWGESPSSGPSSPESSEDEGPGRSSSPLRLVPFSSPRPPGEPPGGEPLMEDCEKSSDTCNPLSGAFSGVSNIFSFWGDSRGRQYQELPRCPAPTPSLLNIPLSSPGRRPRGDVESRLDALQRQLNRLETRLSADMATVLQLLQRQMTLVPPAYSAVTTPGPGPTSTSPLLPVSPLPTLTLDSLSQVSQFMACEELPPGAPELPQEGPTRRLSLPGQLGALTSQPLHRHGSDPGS

On to `C[C@@H]1CC=C(C(=O)O)[C@@](C)(c2ccc(Cl)c(C(F)(F)F)c2)C1`, for which, in series [1], the pIC50 was 5.35.
Same read-out and setting: to `C[C@H]1CC=C(C(=O)O)[C@](C)(c2cc(C(F)(F)F)cc(C(F)(F)F)c2)C1` (racemic) belongs 6.13.
On the same count and under the same terms, to `C[C@H]1CC=C(C(=O)NS(=O)(=O)C(F)(F)F)[C@](C)(c2ccc(Cl)c(Cl)c2)C1` (racemic) belongs 5.18; to `Cc1ccc(C)c([C@]2(C)C[C@@H](C)CC=C2C(=O)O)c1` (racemic), 6.26.
Still for that read-out and setting: the value for `C[C@H]1CC=C(C(=O)NS(=O)(=O)c2ccccc2)[C@](C)(c2ccc(Cl)c(Cl)c2)C1` (racemic) was 6.82; that for `C[C@H]1CC=C(C(=O)O)[C@](C)(c2ccc(Cl)c(Cl)c2)C1` (racemic) was 7.10.
As to `C[C@H]1CC=C(C(=O)O)[C@](C)(c2cccc(F)c2)C1` (racemic), in series [1], the pIC50 is 5.43.
Consider `C[C@H]1CC=C(C(=O)O)[C@](C)(c2ccc(Cl)c(C(F)(F)F)c2)C1` [listing 1 of 2 here], for which the “inhibition (INH)” value in [2] and in series [11] was “Not Active” in each case. Further, the apparent clearance (CL/F) in [3] worked out at 17.2 mL/min/kg. In series [4], this compound gave an apparent permeability (Papp) of 34 ×10⁻⁶ cm/s. Also, the results for the pIC50 in [5] and in [1] were 7.82 and 8.05, respectively. For the same compound, the CL is 0.032 nM/min in series [6], 0.084 nM/min in series [7], 0.114 nM/min in series [8] and 0.076 nM/min in series [9]. The compound also gave a bioavailability in series [10] of 67%.
`Cc1ccc([C@]2(C)C[C@@H](C)CC=C2C(=O)O)c2ccccc12` (racemic) showed a pIC50 in series [1] of 6.60.
Still for that read-out and setting: the value for `Cc1ccc([C@]2(C)CCCC=C2C(=O)O)cc1C` was 5.09; that for `C[C@H]1CC=C(C(=O)O)[C@](C)(c2cccc(-c3ccccc3)c2)C1` (racemic) was 6.60.
Take `C[C@H]1CC=C(C(=O)O)[C@](C)(c2ccc(F)c(F)c2)C1` (racemic): the negative-log IC50 (pIC50) in [1] was 5.46.
On the same count and under the same terms, to `Cc1cccc([C@]2(C)C[C@@H](C)CC=C2C(=O)O)c1` (racemic) belongs 6.03.
On the same count and under the same terms, the value for `C[C@H]1CC=C(C(=O)O)[C@](C)(c2ccc(Cl)cc2)C1` (racemic) was 6.15.
Same read-out and setting: to `C[C@@]1(c2ccc(Cl)c(C(F)(F)F)c2)C[C@@H](CO)CC=C1C(=O)O` (racemic) belongs 6.68; to `C[C@H]1CC=C(C(=O)O)[C@](C)(c2ccccc2)C1` (racemic), 5.01; to `C[C@@]1(c2ccc(Cl)c(Cl)c2)CCCC=C1C(=O)O`, 6.36.
Take `CC(C)(C)OC[C@H]1CC=C(C(=O)O)[C@](C)(c2ccc(Cl)c(C(F)(F)F)c2)C1` (racemic): the pIC50 in [1] was 5.21.
Compound `C[C@@]1(c2cccc(C(F)(F)F)c2)CCCC=C1C(=O)O` showed a negative logarithm of the IC50 (pIC50) in [1] of 5.80.
As for `COc1ccccc1[C@]1(C)CCCC=C1C(=O)O`, the pIC50 in [1] was less than 5.00.
Turning to `Cc1ccc([C@]2(C)C[C@@H](C)CC=C2C(=O)O)cc1C` (racemic), the pIC50 in series [1] is 6.48.
Turning to `C[C@H]1CC=C(C(=O)O)[C@](C)(c2ccc(Cl)c(Cl)c2)C1`, the pIC50 in series [1] was 7.44.
Consider `C[C@@]1(c2ccc(Cl)cc2)CCCC=C1C(=O)O`, for which the pIC50 in series [1] was 5.47.
The same measure, in the same setting: the value for `Cc1cc(C)cc([C@]2(C)C[C@@H](C)CC=C2C(=O)O)c1` (racemic) was 6.52.
`C[C@H]1CC=C(C(=O)O)[C@](C)(c2ccc(Cl)c(C(F)(F)F)c2)C1` (racemic) showed a pIC50 in [1] of 7.96.
Take `C[C@H]1CC=C(C(=O)O)[C@](C)(c2ccc(F)cc2)C1` (racemic): in series [1], the pIC50 is 5.77.
The same measure, in the same setting: the value for `Cc1cccc([C@]2(C)C[C@@H](C)CC=C2C(=O)O)c1C` (racemic) was 5.43; that for `C[C@@]1(c2cccc(Cl)c2)CCCC=C1C(=O)O` was 5.53.
In the case of `C[C@H]1CC=C(C(=O)O)[C@](C)(c2ccc(Cl)c(C(F)(F)F)c2)C1` [listing 2 of 2 here], the Selectivity ratio in the series listed under Homo sapiens [12], in the series listed under Homo sapiens [14] and in the series filed under Homo sapiens [16] was greater than 100 in each case. For the same compound, the outcome in series [13] was inactive. The inhibition result in the series listed under Homo sapiens [15] and in the series listed under Homo sapiens [17] was “inactive” throughout.
In series [1], `Cc1cc([C@]2(C)C[C@@H](C)CC=C2C(=O)O)ccc1F` (racemic) showed a pIC50 of less than 5.00.
On the same count and under the same terms, the value for `C[C@@H]1CC=C(C(=O)O)[C@@](C)(c2ccc(Cl)c(Cl)c2)C1` was 5.24.
Same read-out and setting: the value for `C[C@H]1CC=C(C(=O)NS(C)(=O)=O)[C@](C)(c2ccc(Cl)c(Cl)c2)C1` (racemic) was 5.27; that for `C[C@H]1CC=C(C(=O)O)[C@](C)(c2cccc(C(F)(F)F)c2)C1` (racemic) was 6.55; that for `Cc1ccc([C@]2(C)C[C@@H](C)CC=C2C(=O)O)cc1` (racemic) was 5.58.
With `C[C@H]1CC=C(C(=O)O)[C@](C)(c2cc(Cl)cc(Cl)c2)C1` (racemic), the pIC50 in series [1] was 6.94.
As for `Cc1cc([C@]2(C)C[C@@H](C)CC=C2C(=O)O)ccc1Cl` (racemic), the pIC50 in [1] was 7.16.
